These results are taken from ChEMBL document CHEMBL1122469, “Synthesis of 1-(aminomethyl)-1,2,3,4-tetrahydroisoquinolines and their actions at adrenoceptors in vivo and in vitro” (J Med Chem, 1983).

Active and inactive are the calls of the source. No cut-off for these calls is given here.

The target of assay [1] is T1, Adrenergic receptor beta (Homo sapiens, UniProt P08588+P07550+P13945). Description: Beta adrenergic receptor agonist activity at compound concentration of 100 ug/mL in guinea pig, isolated, carbachol-contracted tracheal preparations. The conditions noted are these: Cavia porcellus; target entry is the homologue from another species. Type of assay: functional.
The target of assay [2] is T1, Adrenergic receptor beta. The assay is described as follows: Beta adrenergic receptor agonist activity in guinea pig, isolated, spontaneously beating, right atrial preparation. Type of assay: functional, tissue-based. The conditions noted are these: Cavia porcellus; Cardiac atrium; target entry is the homologue from another species. The essentials:
(§1)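 Right atria from guinea pigs (300–400 g, either sex) killed by cervical dislocation, in 10-mL Krebs–Henseleit baths under 0.02 N tension, spontaneously beating; rate read by tachograph. Two cumulative isoproterenol curves, then one test-compound curve, 30-min intervals, three washes after each. The second isoproterenol curve was the reference, with a desensitization correction (factor 1.2). Intrinsic activity relative to isoproterenol = 1. Ratio = molar EC50 of drug ÷ molar EC50 of isoproterenol, same experiment.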

Assay [3] addresses T1, Adrenergic receptor beta. Description: Beta adrenergic receptor agonist activity in reserpine pre-treated guinea pig, isolated, spontaneously beating, right atrial preparation. The assay is classed as functional, tissue-based. To be noted: Cavia porcellus; Cardiac atrium; target entry is the homologue from another species. The essentials: (§2)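 Guinea pigs given reserpine 5 mg/kg i.p., atria removed 18–24 h later and tested with tyramine 17 µmol/L beforehand. Spontaneously beating right atria in Krebs–Henseleit under 0.02 N tension, rate recorded. Cumulative isoproterenol curves (second used, corrected) and one test curve at 30-min intervals. Ratio = molar concentration at 50% own maximum ÷ isoproterenol equivalent, same experiment.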

In assay [4] the target is T1, Adrenergic receptor beta. Description: Beta adrenergic receptor antagonistic activity in guinea pig, isolated, carbachol-contracted tracheal preparations. Type of assay: functional, Cavia porcellus. The conditions noted are these: target entry is the homologue from another species. The essentials:
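Guinea pig trachea contracted with carbachol 10 µmol/L, 0.02 N resting tension, Krebs–Henseleit bath. Isoproterenol relaxation curves before and 15 min after antagonist, repeated at higher concentrations after washing. pA2 and slope from Schild plot (Arunlakshana–Schild). Slope difference from 1.0 tested by Student's t test.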

The target in assay [5] is T1, Adrenergic receptor beta. The assay is described as follows: Beta adrenergic receptor antagonistic activity in reserpine pre-treated guinea pig, isolated, spontaneously beating, right atrial preparation. The assay is classed as functional, tissue-based, Cavia porcellus, Cardiac atrium. To be noted: target entry is the homologue from another species.
In assay [6] the test system is Felis catus. Description: Activity ratio of molar concentration to molar concentration of isoproterenol in HR in choralose anaesthetized cats. Type of assay: functional. The essentials:
(§3)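 Chloralose (80 mg/kg) plus sodium phenobarbitone (6 mg/kg) i.p.-anesthetized, bilaterally vagotomized cats (2.3–3.6 kg, either sex), spontaneously breathing via tracheal cannula. Brachial vein injection in 0.9% NaCl. Carotid blood pressure and pulse-triggered heart rate recorded. Concurrent cumulative dose–response curves followed isoproterenol. Ratio = molar dose giving 50% of own maximum ÷ isoproterenol molar dose giving 50% of its maximum, same animal.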

A short description of assay [7]: Ratio of compound Emax(50) to that of isoproterenol Emax(50) in guinea pig, isolated, spontaneously beating, right atrial preparation; Expressed as drug Emax(50)/Iso Emax(50) mean. Type of assay: functional, Cardiac atrium. The essentials:
as §1

Assay [8] in a line: Ratio of compound Emax(50) to that of isoproterenol Emax(50) in reserpine-pretreated, guinea pig, isolated, spontaneously beating, right atrial preparation; Expressed as drug Emax(50)/Iso Emax(50) mean. Type of assay: functional, Cardiac atrium. The essentials:
as §2

Assay [9] relates to Felis catus. The assay is described as follows: Activity ratio of molar concentration to molar concentration of isoproterenol in DBP in choralose anaesthetized cats. The assay is classed as functional. The essentials: as §3
In assay [10] the target is T1, Adrenergic receptor beta. Description: Beta adrenergic receptor agonist activity in guinea pig, isolated, carbachol-contracted tracheal preparations. To be noted: Cavia porcellus; target entry is the homologue from another species. The assay is classed as functional. The essentials:
(§4)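 Guinea pigs (300–400 g, either sex) killed by cervical dislocation. Trachea mounted in a 10-mL bath of Krebs–Henseleit under 0.02 N resting tension. Tone raised submaximally with carbachol 10 µmol/L, and relaxation recorded. Cumulative test-compound curves went up to 100 µg/mL, referenced to isoproterenol (=1). Where no maximum was reached, values reflect the 100 µg/mL response. Ratios were taken at 15% of isoproterenol maximum.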

For assay [11], the target named is T1, Adrenergic receptor beta. Description: Beta adrenergic receptor agonist activity a in guinea pig, isolated, carbachol-contracted tracheal preparations. The conditions noted are these: Cavia porcellus; target entry is the homologue from another species. Type of assay: functional. The essentials: as §4
Assay [12] deals with T1, Adrenergic receptor beta. The assay is described as follows: Beta adrenergic receptor antagonistic activity in guinea pig, isolated, carbachol-contracted tracheal preparations; NA = No antagonism of isoproterenol responses up to 2.2 x 10E-8 mol/L. To be noted: Cavia porcellus; target entry is the homologue from another species. The assay is classed as functional.
The target in assay [13] is T1, Adrenergic receptor beta. The assay is described as follows: Beta adrenergic receptor antagonistic activity in reserpine pre-treated guinea pig, isolated, spontaneously beating, right atrial preparation; NA = No antagonism of isoproterenol responses up to 2.2 x 10E-8 mol/L. The assay is classed as functional, tissue-based. To be noted: Cavia porcellus; Cardiac atrium; target entry is the homologue from another species. The essentials:
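Guinea pigs given reserpine 5 mg/kg i.p. 18–24 h before tissue removal, then checked with tyramine 17 µmol/L. Spontaneously beating right atrium held in Krebs–Henseleit at 0.02 N tension, with rate read by tachograph. Isoproterenol cumulative curves were run before and 15 min after adding the test drug, then repeated after washing at higher drug concentration. pA2 was determined by the Arunlakshana–Schild method.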

Broadly, the pA2 is a measure of antagonist potency on a negative log scale.

Regarding `CC(C)(C)NCC1NCCc2cc(O)c(O)cc21` (centres undefined), the Intrinsic activity was determined as 0.18 at Adrenergic receptor beta [1], 0.14 at Adrenergic receptor beta [2] and 0.29 on Adrenergic receptor beta [3]. Also, the pD2 at Adrenergic receptor beta [1] was 3.51; at Adrenergic receptor beta [2], 5.1; at Adrenergic receptor beta [3], 5.23. In addition, the results for the pA2 at Adrenergic receptor beta [4] and on Adrenergic receptor beta [5] were 5.76 and 4.68, respectively. Further, the Activity ratio in the assay on Felis catus [6] stood at 900. The Ratio came out at 2100 in assay [7] and 3600 in assay [8].

With `CC(C)NCC1NCCc2cc(O)c(O)cc21` (centres undefined), the values for the Intrinsic activity at Adrenergic receptor beta [1], at Adrenergic receptor beta [2] and on Adrenergic receptor beta [3] were 0.06, 0.42 and 0.59, respectively. In addition, the pD2 at Adrenergic receptor beta [1] turned out to be 3.49; on Adrenergic receptor beta [2], 5.05; on Adrenergic receptor beta [3], 5.18. In addition, the values for the pA2 on Adrenergic receptor beta [4] and on Adrenergic receptor beta [5] were 5.05 and 4.84, respectively. Also, the Activity ratio was 2200 in the assay with Felis catus [9] and 1700 in the assay on Felis catus [6]. The Ratio is 2700 in assay [7] and 4400 in assay [8].

Turning to `NCC1NCCc2cc(O)c(O)cc21` (centres undefined), the values for the Intrinsic activity at Adrenergic receptor beta [1], on Adrenergic receptor beta [2] and at Adrenergic receptor beta [3] were 0.2, 0.7 and 0.53, respectively. Further, the pD2 on Adrenergic receptor beta [1] came to 3.44; at Adrenergic receptor beta [2] it was 4.49; on Adrenergic receptor beta [3], 4.22. The pA2 is recorded as 4.66 at Adrenergic receptor beta [4] and 4.63 at Adrenergic receptor beta [5]. In the assay with Felis catus [6], the Activity ratio was determined as 12700. In addition, the Ratio in assay [7] turned out to be 8800; in assay [8] it was 32600.

Regarding `Oc1ccc(CC2NCCc3cc(O)c(O)cc32)cc1O` (centres undefined), the pD2 was determined as 6.45 on Adrenergic receptor beta [10], 6.96 on Adrenergic receptor beta [2] and 7.05 at Adrenergic receptor beta [3]. Besides, the Intrinsic activity turned out to be 0.62 on Adrenergic receptor beta [11], 0.94 on Adrenergic receptor beta [2] and 0.95 at Adrenergic receptor beta [3]. For the same compound, the pA2 result on Adrenergic receptor beta [12] and at Adrenergic receptor beta [13] was “inactive” throughout. The Ratio is given as 26 in [7] and 38 in [8].
